# Measurements taken from ChEMBL document CHEMBL1641520, “Design, synthesis, and biological evaluation of novel water-soluble N-mustards as potential anticancer agents” (Bioorg Med Chem, 2011).
# Activity calls are given as the source filed them. No cut-off for these calls is given here.
# What was measured:
# CCRF-CEM [1] = test: Selectivity ratio of IC50 for vinblastine-resistant human CCRF-CEM cells to IC50 for human CCRF-CEM cells; assay type: functional
# CCRF-CEM [2] = test: Cytotoxicity against taxol-resistant human CCRF-CEM cells after 72 hrs by XTT assay; assay type: functional, cell-based
# Procedure, shortened: (§1)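 CCRF-CEM leukemia cells and their taxol- or vinblastine-resistant sublines given compound for 72 h. XTT read-out: after phenazine methosulfate–XTT, 6 h at 37 °C, absorbance at 450 and 630 nm. IC50 from median-effect analysis of dose-effect data at six or seven concentrations.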
# CCRF-CEM [3] = test: Selectivity ratio of IC50 for taxol-resistant human CCRF-CEM cells to IC50 for human CCRF-CEM cells; assay type: functional
# CCRF-CEM [4] = test: Cytotoxicity against human CCRF-CEM cells after 72 hrs by XTT assay; assay type: functional, cell-based; procedure, shortened: as §1
# HCT-116 = test: Cytotoxicity against human HCT116 cells after 72 hrs by SRB assay; assay type: functional, cell-based; conditions: HCT-116, 72 h
# Procedure, shortened: (§2)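 MX-1 breast and HCT-116 colon carcinoma cells exposed to compound for 72 h; growth measured by sulforhodamine B assay. IC50 from median-effect analysis of dose-effect data at six or seven concentrations.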
# MX1 = test: Cytotoxicity against human MX1 cells after 72 hrs by SRB assay; assay type: functional, cell-based; conditions: MX1, 72 h; procedure, shortened: as §2
# CCRF-CEM [5] = test: Cytotoxicity against vinblastine-resistant human CCRF-CEM cells after 72 hrs by XTT assay; assay type: functional, cell-based; procedure, shortened: as §1
# Nucleic Acid = test: Binding affinity to Escherichia coli plasmid EGFP-N1 DNA at 1 to 10 uM after 22 hrs by alkaline agarose gel shift assay; assay type: nucleic-acid assay
# Procedure, shortened: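 Purified pEGFP-N1 plasmid DNA (1500 ng) incubated with compound (1–20 µM) in 3 mM NaCl/1 mM sodium phosphate pH 7.4/1 mM EDTA for 2 h at 37 °C. Linearized with BamHI, ethanol-precipitated, denatured in 0.5 N NaOH-10 mM EDTA. Run on 0.8% alkaline agarose gel at 4 °C, 18 V for 22 h. Ethidium bromide stain; cross-linked double-stranded DNA scored against single-stranded DNA.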
# PC-3 = test: Cytotoxicity against human PC3 cells after 72 hrs by alamar blue assay; assay type: functional, cell-based; conditions: PC-3, 72 h
# Procedure, shortened: (§3)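 H1299, PC3, CL1-0, CL1-5 and MCF-7 cells exposed to compound for 72 h. Alamar blue added, then 6 h at 37 °C; absorbance at 570 and 600 nm. IC50 from median-effect analysis of dose-effect data at six or seven concentrations.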
# MCF7 = test: Cytotoxicity against human MCF7 cells after 72 hrs by alamar blue assay; assay type: functional, cell-based; conditions: MCF7, 72 h; procedure, shortened: as §3
# [6] = Cytotoxicity against human H1299 cells after 72 hrs by alamar blue assay; assay type: functional, cell-based; conditions: NCI-H1299, 72 h; procedure, shortened: as §3
# [7] = Cytotoxicity against human CL1-5 cells after 72 hrs by alamar blue assay; assay type: functional, cell-based; conditions: CL1-5, 72 h; procedure, shortened: as §3
# [8] = Cytotoxicity against human CL1-0 cells after 72 hrs by alamar blue assay; assay type: functional, cell-based; conditions: CL1-0, 72 h; procedure, shortened: as §3
# U-87MG ATCC = conditions: Homo sapiens, 80 mg/kg
Structure (SMILES),Ratio IC50 (CCRF-CEM [1]),IC50 (CCRF-CEM [2]),Ratio IC50 (CCRF-CEM [3]),IC50 (CCRF-CEM [4]),IC50 (HCT-116),IC50 (MX1),IC50 (CCRF-CEM [5]),Activity (Nucleic Acid),IC50 (PC-3),IC50 (MCF7),IC50 [6],IC50 [7],IC50 [8],inhibition (U-87MG ATCC)
CC[C@]1(O)C[C@@H]2CN(CCc3c([nH]c4ccccc34)[C@@](C(=O)OC)(c3cc4c(cc3OC)N(C)[C@H]3[C@@](O)(C(=O)OC)[C@H](OC(C)=O)[C@]5(CC)C=CCN6CC[C@]43[C@@H]65)C2)C1 [VINBLASTINE],679.5,80 nM,106.2,0.7 nM,,,,,,,,,,
Cl.O=C(Nc1ccc(C(=O)NCCN2CCOCC2)cc1)Nc1ccc(N(CCCl)CCCl)cc1,16.8,19800 nM,27.1,730 nM,2740 nM,3390 nM,29800 nM,,,,,,,
Cl.O=C(Nc1ccc(N(CCCl)CCCl)cc1)Nc1cccc(C(=O)NCCN2CCOCC2)c1,28.1,8160 nM,14.1,580 nM,1210 nM,1450 nM,16300 nM,,,,,,,
CN(C)CCCOc1ccc(NC(=O)Nc2ccc(N(CCCl)CCCl)cc2)cc1.Cl,10.9,1360 nM,11.8,120 nM,290 nM,260 nM,1260 nM,Active,940 nM,1320 nM,9790 nM,5110 nM,7090 nM,
O=C(Nc1ccc(N(CCCl)CCCl)cc1)Nc1cccc(OCCN2CCCC2)c1,12.1,1200 nM,3.5,350 nM,,,4200 nM,,,,,,,
Cl.O=C(Nc1ccc(N(CCCl)CCCl)cc1)Nc1cccc(C(=O)N2CCC(N3CCCCC3)CC2)c1,71.6,12200 nM,43.5,280 nM,810 nM,2240 nM,20000 nM,,3190 nM,3090 nM,11500 nM,8090 nM,6230 nM,
Cl.O=C(Nc1ccc(OCCN2CCCCC2)cc1)Nc1ccc(N(CCCl)CCCl)cc1,7.47,500 nM,4.02,120 nM,270 nM,150 nM,720 nM,Active,930 nM,1240 nM,1840 nM,4750 nM,2870 nM,
Cl.O=C(Nc1ccc(C(=O)NCCN2CCCCC2)cc1)Nc1ccc(N(CCCl)CCCl)cc1,67.8,15000 nM,41.8,360 nM,910 nM,4400 nM,24300 nM,,,,,,,
Cl.O=C(Nc1ccc(OCCN2CCOCC2)cc1)Nc1ccc(N(CCCl)CCCl)cc1,1.8,840 nM,2.4,350 nM,,,640 nM,,,,,,,
CN(C)CCCNC(=O)c1cccc(NC(=O)Nc2ccc(N(CCCl)CCCl)cc2)c1.Cl,151.8,21200 nM,9.4,290 nM,850 nM,2330 nM,44000 nM,,,,,,,
CN(C)CCOc1cccc(NC(=O)Nc2ccc(N(CCCl)CCCl)cc2)c1,1.1,810 nM,0.6,1320 nM,,,1480 nM,,,,,,,
O=C(Nc1ccc(N(CCCl)CCCl)cc1)Nc1cccc(OCCN2CCCCC2)c1,3.8,570 nM,3,190 nM,270 nM,190 nM,730 nM,,1130 nM,1820 nM,1520 nM,3250 nM,2730 nM,
O=C(Nc1ccc(N(CCCl)CCCl)cc1)Nc1cccc(OCCN2CCOCC2)c1,2.8,730 nM,1.8,410 nM,,,1130 nM,,,,,,,
Cl.O=C(Nc1ccc(N(CCCl)CCCl)cc1)Nc1cccc(C(=O)NCCN2CCCC2)c1,106.9,25200 nM,73.7,340 nM,470 nM,2170 nM,36600 nM,,,,,,,
CN(C)CCCNC(=O)c1ccc(NC(=O)Nc2ccc(N(CCCl)CCCl)cc2)cc1.Cl,124.8,20400 nM,77.5,260 nM,4540 nM,1110 nM,32800 nM,,5250 nM,5170 nM,12700 nM,9790 nM,16200 nM,
Cl.O=C(Nc1ccc(N(CCCl)CCCl)cc1)Nc1cccc(C(=O)NCCN2CCCCC2)c1,43.7,4620 nM,17,270 nM,310 nM,730 nM,10500 nM,Active,1700 nM,1180 nM,6220 nM,4640 nM,8670 nM,
CN(C)CCNC(=O)c1ccc(NC(=O)Nc2ccc(N(CCCl)CCCl)cc2)cc1.Cl,29.6,4800 nM,21.1,230 nM,390 nM,1090 nM,6740 nM,,,,,,,
CN(C)CCCOc1cccc(NC(=O)Nc2ccc(N(CCCl)CCCl)cc2)c1,7.4,2050 nM,6.4,320 nM,,,2370 nM,,,,,,,
Cl.O=C(Nc1ccc(C(=O)NCCN2CCCC2)cc1)Nc1ccc(N(CCCl)CCCl)cc1,112.5,19700 nM,71.8,270 nM,360 nM,2330 nM,30800 nM,,,,,,,
Cl.O=C(Nc1ccc(C(=O)N2CCC(N3CCCCC3)CC2)cc1)Nc1ccc(N(CCCl)CCCl)cc1,143.7,20500 nM,91.4,220 nM,640 nM,3640 nM,32200 nM,,1910 nM,1540 nM,9630 nM,8510 nM,15800 nM,
CN(C)CCOc1ccc(NC(=O)Nc2ccc(N(CCCl)CCCl)cc2)cc1.Cl,6.02,1500 nM,7.6,100 nM,270 nM,280 nM,1190 nM,,1670 nM,1250 nM,4380 nM,3010 nM,4070 nM,
Cl.O=C(Nc1ccc(OCCN2CCCC2)cc1)Nc1ccc(N(CCCl)CCCl)cc1,15,1570 nM,11.5,140 nM,700 nM,490 nM,2050 nM,,1780 nM,1840 nM,2250 nM,5920 nM,3010 nM,
O=P1(N(CCCl)CCCl)NCCCO1 (stereo not drawn),,,,,,,,,,,,,,Active
CC(=O)O[C@H]1C(=O)[C@@]2(C)[C@H]([C@H](OC(=O)c3ccccc3)[C@]3(O)C[C@H](OC(=O)[C@H](O)[C@@H](NC(=O)c4ccccc4)c4ccccc4)C(C)=C1C3(C)C)[C@]1(OC(C)=O)CO[C@@H]1C[C@@H]2O [PACLITAXEL],980,,330,3 nM,,,,,,,,,,
